Consider three substances from article PMC9380907 (Analytica Chimica Acta, 2022).

Common to all, as to type: binding
A short description of one assay: Cu. Particulars: SWV, n = 3. Summed up:
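Au slides were cleaned by sonication in 20 wt% ethanolamine at about 50 °C, then dipped briefly in piranha. Probe 1 (2.5 μM) with 5 mM TCEP in 10 mM PBS pH 7.4 was assembled at 4 °C for 16 h, then backfilled with 1 mM 9-mercaptononanol for 3 h at RT. Cu was loaded with 10 μM CuCl2 for 30 min at RT. Cathepsin B was in 25 mM MES pH 5.0 and incubated at 37 °C. SWV was run in N2-purged 10 mM PBS pH 7.4 (SCE, Pt counter), with at least three independent repeats.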

In the next assay the test system is TGF. Briefly: ITC of probe 2 with TGF. Particulars: 25 °C. Summed up:
(§1)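 MicroCal ITC200 titrations at 25 °C: 38 consecutive injections at intervals of at least 120 s. All solutions were degassed beforehand. Heats of dilution, measured by titrating beyond saturation, were subtracted from each data set.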

Assay [1] is described as follows: ITC of probe 2 with the label. As to conditions: 25 °C, 10 mM PBS pH 7.4, 0.5 mM probe 2 into 0.05 mM label. Summed up: as §1
The nature of the next assay: ITC with heparin. Particulars: 25 °C, 10 mM PBS pH 7.4. In outline: as §1

Turning to “11-Mercaptoundecanoic acid (MUA)K-DAHKI-(ARKKAAKA)3VLVLVLVL [probe 1]”, the “Binding with Cu II ion” value in “Cu” (surface immobilized probe 1, after cleavage by target enzyme (33 nM)) is on record as “completely abolish the binding”; in the assay “Cu” (surface immobilized probe 1, before enzyme cleavage), “relatively strong binding”.
For “(MUA)K–FSHF-(ARKKAAKA)3VLVLVLVL [probe 2]”, in the assay with TGF (10 mM PBS pH 7.4, 0.5 mM probe 2 into 0.05 mM TGF), the “Binding to target TGF” value is “bind strongly”. The “Binding with target TGF relative to label” value in the assay with TGF (10 mM PBS pH 7.4, comparison with label) is “stronger”. The Binding to label entry in assay [1] was “bind strongly”.
As to “TGF beta 1: transforming growth factor-beta 1, from R&D system”, the Interaction with heparin result in “ITC with heparin” was “weak interactions with heparin”.
